The values that follow come from publication PMC5844354 (Chembiochem : a European journal of chemical biology, 2018).

Structures are written as SMILES.

Assay [1] addresses T1, Fis1 (Homo sapiens, UniProt Q9Y3D6).
T1 sequence (Q9Y3D6 1-125): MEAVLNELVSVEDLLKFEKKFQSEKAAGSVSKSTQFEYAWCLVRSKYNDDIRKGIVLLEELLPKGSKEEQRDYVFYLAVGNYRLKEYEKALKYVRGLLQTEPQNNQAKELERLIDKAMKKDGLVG
Format: binding. The following applies: for binding to Fis1 in library screen: 1 mM fragment, 352-fragment library screen; for nonspecific NMR crosspeak broadening of Fis1: 1 mM compound, 50 μM 15N-Fis1, SOFAST-HMQC. The method in brief: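 Human Fis1 cytosolic domain (residues 1–125), His₆-SUMO fusion, expressed in ¹⁵N minimal medium and Ni-affinity purified. Buffer was 50 mM sodium phosphate pH 7.0, 175 mM NaCl, 2 mM DTT, 10% D₂O. Library screen: 352 fragments pooled six per sample, 1 mM each, 97 μM protein, 3% [D₆]DMSO, hits at +1 σ. Follow-up: single fragments at 1 mM with 50 μM protein. ¹H,¹⁵N SOFAST-HMQC at 25°C.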

In assay [2] the target is T1, Fis1. In words: Mass spectrometry of Fis1 with interfering compounds. The following applies: from apo Fis1 14 487.2 Da; suggests direct chemical modification.
In a further assay the target is CXCL12 (Homo sapiens, UniProt P48061). Kind of assay: 2D protein-detected NMR of individual compounds at 1 mM against 15N-CXCL12. The following applies: 1 mM compound, 100 μM 15N-CXCL12, SOFAST-HMQC. The format is binding. The procedure, abridged: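 Commercial recombinant human ¹⁵N-CXCL12. Each test compound was screened singly: 1 mM final in 0.5% (v/v) [D₆]DMSO, 99.5 μM final protein, with a DMSO control. Buffer was 50 mM sodium phosphate pH 6.0, 0.02% sodium azide, 10% D₂O. ¹H,¹⁵N SOFAST-HMQC at 25°C and 600 MHz with cryoprobe; 16 scans, 1024 × 210 complex points. Spectra were overlaid on the DMSO control.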

Assay [3] deals with first bromodomain of BRD4. The following applies: cited from earlier work.
The target of a further assay is BRD4(BD2) (Homo sapiens, UniProt O60885). Kind of assay: NMR titration. Format: binding.

Chain of CXCL12 (P48061 22-89 limits assumed): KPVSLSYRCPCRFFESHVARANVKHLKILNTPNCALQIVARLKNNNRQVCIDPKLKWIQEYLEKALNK

On to `Nc1cc2ccccc2cc1O` [3-amino-2-naphthol], for which, at Fis1 [1], the “binding to Fis1 in library screen” value is listed as “none of which bound appreciably”.

Turning to `Cc1cc(O)ccc1O` [2-methylbenzene-1,4-diol], on Fis1 [2], the “mass shift of Fis1” value stood at 119.7 Da.

As for `Nc1cccc2cccc(N)c12` [1,8-diaminonaphthalene], on Fis1 [1], the “binding to Fis1 in library screen” value is “none of which bound appreciably”.

As to `Nc1ccc(O)cc1` [4-aminophenol], the “nonspecific NMR crosspeak broadening of Fis1” value at Fis1 [1] is listed as “did not induce nonspecific NMR crosspeak broadening”.

Consider `NS(=O)(=O)c1ccc2ccccc2c1` [naphthalene-2-sulfonamide], for which the “binding to Fis1 in library screen” value at Fis1 [1] is “none of which bound appreciably”.

Take `O=C1c2ccccc2C(=O)C1(O)O` [ninhydrin]: the “nonspecific NMR crosspeak broadening of Fis1” value at Fis1 [1] was “induce nonspecific NMR crosspeak broadening across all targets screened”. In addition, the “nonspecific NMR crosspeak broadening of CXCL12” value on CXCL12 is “induce nonspecific NMR crosspeak broadening across all targets screened”.

For `CC(=O)Nc1ccc(O)cc1` [acetaminophen], the dissociation constant (Kd) is 290 µM in assay [3] and 1600 µM at BRD4(BD2).

By Kd is commonly meant the concentration at which binding is half-saturated.
